Assay outcomes (PubChem BioAssay)
Compounds with a hit are over-represented: about 2% of the library has one in this group of screens.
CASP6 VEID inh: human caspase-6 inhibitors, primary screen, biochemical, VEID-R110 fluorescence, single point, set 2 | P55212 | purified caspase-6, Z-VEID-R110 cleavage fluorescence | 350,000 compounds, 0.53% hits | inhibition, % at 12.5 µM;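 active = mean inhibition across replicates at least about 35%, with every replicate also reaching that limit, limit read from the data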;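 also: 0% = median of neutral control wells and 100% = no fluorescence left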
Target sequence (P55212 24-179 limits assumed): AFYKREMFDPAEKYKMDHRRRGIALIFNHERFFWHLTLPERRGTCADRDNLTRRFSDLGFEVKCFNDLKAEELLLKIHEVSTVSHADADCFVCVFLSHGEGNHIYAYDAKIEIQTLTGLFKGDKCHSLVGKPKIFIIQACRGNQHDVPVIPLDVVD
Target sequence (P55212 194-293 limits assumed): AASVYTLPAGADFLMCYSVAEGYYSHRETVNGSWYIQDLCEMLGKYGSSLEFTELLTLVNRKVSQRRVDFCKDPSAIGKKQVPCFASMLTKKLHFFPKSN
CaV13 FRET inh: Primary screen for inhibitors of IQ motif and Ca2+-dependent inactivation inhibitor domain binding in CACNA1D, Förster resonance energy transfer in living cells, …. HEK cells, CFP/YFP FRET ICDI-IQ, plate reader, 10 min; percent FRET-ratio fall versus neutral wells. inhibition, % at 12.3 µM. 340,000 compounds, 0.098% hits. AID 743397;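 active = mean replicate inhibition of at least 30% and at least 1% of replicates passing that level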;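 also: 0% = median of the neutral control wells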
FN deposit inh: inhibitors of fibronectin matrix deposition, primary screen, AH1F cells, Alexa488-fibronectin fluorescence, plate reader; AH1F fibroblasts, overnight; AID 743247, 2014; inhibition, % at 12.6 µM; 350,000 compounds, 0.086% hits;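 active = mean inhibition across replicates of 30% or more, regardless of how many single replicates reach that level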;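 also: positive control wells lacked labelled fibronectin entirely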
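Assay system: AH1F fibroblasts / Quantity: 10000 cells per well / Medium: DMEM plus 2% serum, read in PBS / Reagent: labelled fibronectin 24 nM / Dosing: single dose, pinned / Times: 1 h cell attachment, overnight exposure to compound and label / Signal: fluorescence, ex 485 nm, em 525 nm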
DENV2 CPE rescue: inhibitors of DENV2 cytopathic effect, primary screen, cell-based, plate reader, single concentration. 350,000 compounds, 1.7% hits. CPE inhibition, % at 9.99 µM. DENV2-infected cells, cytopathic effect rescue; in the data active = CPE inhibition above about 20%, passing the limit was not always enough; tested in BHK-21 cells;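 also: 0% = median of neutral control wells and 100% = median of positive control wells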
Xi reactivation: activators of inactive X chromosome reactivation, primary screen, imaging, XiGFP fibroblasts, GFP high-content imaging, set 2; AID 743238, 2013; 360,000 compounds, 0.055% hits; activation, % at 7.58 µM; XiGFP mouse fibroblasts, % GFP-positive cells imaging, 3 d; cells co-treated with 5-aza-dC sensitizer; scaled so ellipticine positive control = 100%;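 active = mean normalized replicate activation at least 10% and every replicate at or above 10%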;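 also: 0% = median of on-plate neutral control wells and 100% = ellipticine 6 µM median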
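Assay system: SV40-immortalized XiGFP fibroblast cells, line 68-5-11; buffer or medium: DMEM plus 5-aza-dC sensitizer; compound: one concentration, pinned; timing: compounds 3 days, fix/stain 15 min at room temperature; benchmarks: positive control ellipticine, 6 µM final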
* marks the source's active call; other numbers are inactive results; ? = inconclusive; . = not tested or not shown.

SMILES | CASP6 VEID inh | CaV13 FRET inh | FN deposit inh | DENV2 CPE rescue | Xi reactivation
CC1(C)Oc2ccc3ccc(=O)oc3c2CC1O (stereo not drawn) | 1 | -3 | 1 | 5 | 0
COCC(=O)N1C[C@@H](C)[C@@H](OC)CN(C)C(=O)c2cc(NC(=O)c3ccc(OC)cc3)ccc2OC[C@H]1C | 3 | . | -6 | 34* | 0
C[C@@H]1CN([C@@H](C)CO)C(=O)c2cc(-c3ccc(F)cc3)cnc2O[C@H]1CN(C)CC1CCCC1 | -2 | . | 2 | 54* | 0
CCC(=O)N1CCC2(CC1)CN(C(=O)Nc1ccc(F)cc1)[C@H](CO)c1c2c2ccc(OC)cc2n1C | 0 | . | . | 7 | 0
C[C@@H]1CN([C@@H](C)CO)C(=O)Cc2cc(NS(C)(=O)=O)ccc2O[C@@H]1CN(C)S(=O)(=O)c1ccccc1 | -1 | . | 12 | -8 | 0
CCCC(C)C1c2c(c(C)c(C)oc2=O)Oc2c(C)c(C)oc(=O)c21 (stereo not drawn) | 5 | -10 | 0 | . | 0
O=C(C1CC1)N1CC2(C1)[C@H](c1ccccc1)[C@@H](CO)N2Cc1cncnc1 | 0 | . | . | 11 | 0
COc1ccc(S(=O)(=O)N2CC[C@@H]3[C@H]2c2cc(C#Cc4ccccc4OC)ccc2N[C@@H]3CO)cc1 | -2 | . | 1 | 46* | 0
CN(C)c1ccc(-c2cc3ccccc3c(=O)o2)cc1 | -1 | -9 | -3 | 114* | 0
COc1ccc(S(=O)(=O)N(C)C[C@H]2Oc3c(NC(=O)c4ccc(-c5nccs5)cc4)cccc3C(=O)N([C@@H](C)CO)C[C@@H]2C)cc1 | 1 | . | -4 | 2 | -1
CC(=O)OCC1=C(C(=O)O)N2C(=O)[C@@H](NC(=O)CSc3ccncc3)[C@H]2SC1 | 38* | -5 | -3 | 3 | 0
CCCc1cn(CC[C@@H]2CC[C@H](NC(=O)Nc3ccccc3F)[C@@H](CO)O2)nn1 | -1 | . | 4 | 2 | 0
NCc1csc(NC(=O)Nc2cccc(Cl)c2)n1 | 9 | -5 | -1 | 25* | 0
CC(=O)Nc1cccc(NC(=O)CSc2ncc(C(=O)Nc3ccc(F)cc3)c(=O)n2C)c1 | -1 | -6 | -3 | -4 | 0
O=C(OCc1cn([C@H]2CN(C(=O)C3CCCCC3)[C@@H](c3ccccc3)C[C@@H]2O)nn1)c1ccccc1 | -1 | -3 | 0 | 25* | 0
O=C(c1ccc(OC(F)(F)F)cc1)c1ncc[nH]1 | -5 | . | . | . | .
CC(C)c1ccc(S(=O)(=O)N2CCN(CC(=O)c3ccc(O)c(O)c3)CC2)cc1 | 57* | -3 | 6 | 2 | 0
C[C@@H]1CCCCO[C@H](CN(C)Cc2ccncc2)[C@H](C)CN([C@H](C)CO)C(=O)c2cc(NS(=O)(=O)c3ccccc3)ccc2O1 | -1 | . | -3 | 28* | 0
CC1OC2(C)OC(=N)C1(C#N)C(C#N)(C#N)C2c1ccccc1 (stereo not drawn) | 4 | -13 | 12 | ? | 0
Cn1cc(-c2cnc3c(NC=O)cc(-c4cccc(C(F)(F)F)c4)cn23)cn1 | 4 | -4 | 4 | 27* | 0
CN1c2ccc(-c3cccc(C#N)c3)cc2[C@@H]2[C@@H](CCN2C(=O)Nc2cc(F)ccc2F)[C@@H]1CO | 1 | . | 15 | 16 | 0
N#Cc1c(SCC(=O)Nc2ccccc2C(F)(F)F)sc2c(O)cc(=O)[nH]c12 | 43* | -4 | 3 | 6 | 0
CN(C)c1ccc(CNC(=O)C2(C)Cc3c(-c4ccc(N(C)C)cc4)ccnc3O2)cc1 (stereo not drawn) | 0 | -6 | 3 | -3 | 0
CCOC(=O)[C@@H]1[C@H]2COc3ccc(Br)cc3[C@@H]2N2C(=O)N(c3cccc(Cl)c3)C(=O)[C@@]12C | 0 | -5 | -5 | 68* | 1
COc1ccc2c3c(n(C)c2c1)[C@@H](CO)N(S(C)(=O)=O)CC31CCN(C(=O)c2ccccn2)CC1 | . | . | -6 | ? | 0
C[C@H](CO)N1C[C@H](C)[C@H](CN(C)Cc2cccc(C(=O)O)c2)OCc2cn(nn2)CCCC1=O | -3 | . | 2 | 2 | 0
